Results reported in ChEMBL document CHEMBL1122917, “Vinblastin-23-oyl amino acid derivatives: chemistry, physicochemical data, toxicity, and antitumor activities against P388 and L1210 leukemias” (J Med Chem, 1985).

Columns and labels:
Assay type in all cases: functional
[1] = test system: Mus musculus; test: Percent increase in life span at dose 30 mg/kg/day in 10 mice implanted with P388 leukemia cell line
In short: (§1)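 Female DBA2 mice inoculated iv on day 0 with 10^4 P388 cells; single iv treatment on day 1 with drug as sulfate salt in physiological saline. Survival followed; %ILS from all deaths and survivors as (T/C × 100) − 100, maximal MST 30 days; survivors counted on days 30 and 60. Most experiments confirmed three times.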

[2] = test system: Mus musculus; test: Percent increase in life span at dose 20 mg/kg/day in 10 mice implanted with P388 leukemia cell line; in short: as §1
[3] = test system: Mus musculus; test: Number of survivors of DBA2 mice on 60th day after inoculation with L1210 leukemia cell line intravenously at a dose of 40 mg/kg/day; 0/10; settings: route intravenous
[4] = test system: Mus musculus; test: Number of survivors on 30th day at dose 30 mg/kg/day in 10 mice implanted with P388 leukemia cell line; 1/10
[5] = test system: Mus musculus; test: Number of survivors on 60th day at dose 40 mg/kg/day in 10 mice implanted with P388 leukemia cell line; 0/10
[6] = test system: Mus musculus; test: Number of survivors on 30th day at dose 50 mg/kg/day in 9 mice implanted with P388 leukemia cell line; 0/9
[7] = test system: Mus musculus; test: Number of survivors on 60th day at dose 45 mg/kg/day in 10 mice implanted with P388 leukemia cell line; 0/10
[8] = test system: Mus musculus; test: Percent increase in life span of DBA2 mice after inoculation with L1210 leukemia intravenously at a dose of 45 mg/kg per day; settings: route intravenous
In short: (§2)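 Female DBA2 mice inoculated iv on day 0 with 10^4 L1210 cells; drugs given iv as sulfate salts in physiological saline, mostly once on day 1. %ILS from all deaths and survivors as (T/C × 100) − 100; survivors scored on days 30 and 60.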

[9] = test system: Mus musculus; test: Percent increase in life span of DBA2 mice after inoculation with L1210 leukemia intravenously at a dose of 40 mg/kg per day; settings: route intravenous
[10] = test system: Mus musculus; test: Number of survivors on 30th day at dose 40 mg/kg/day in 10 mice implanted with P388 leukemia cell line; 0/10
[11] = test system: Mus musculus; test: Percent increase in life span at dose 50 mg/kg/day in 10 mice implanted with P388 leukemia cell line; in short: as §1
[12] = test system: Mus musculus; test: Number of survivors on 30th day at dose 20 mg/kg/day in 10 mice implanted with P388 leukemia cell line; 0/10
[13] = test system: Mus musculus; test: Number of survivors on 60th day at dose 20 mg/kg/day in 10 mice implanted with P388 leukemia cell line; 0/10
[14] = test system: Mus musculus; test: Number of survivors on 60th day at dose 30 mg/kg/day in 10 mice implanted with P388 leukemia cell line; 0/10
[15] = test system: Mus musculus; test: Number of survivors of DBA2 mice on 30th day after inoculation with L1210 leukemia cell line intravenously at a dose of 45 mg/kg/day; 0/10; settings: route intravenous
[16] = test system: Mus musculus; test: Number of survivors of DBA2 mice on 30th day after inoculation with L1210 leukemia cell line intravenously at a dose of 40 mg/kg/day; 0/10; settings: route intravenous
[17] = test system: Mus musculus; test: Number of survivors on 60th day at dose 50 mg/kg/day in 9 mice implanted with P388 leukemia cell line; 0/9
[18] = test system: Mus musculus; test: Percent increase in life span at dose 45 mg/kg/day in 10 mice implanted with P388 leukemia cell line
[19] = test system: Mus musculus; test: Number of survivors on 30th day at dose 45 mg/kg/day in 10 mice implanted with P388 leukemia cell line; 2/10
[20] = test system: Mus musculus; test: Percent increase in life span at dose 40 mg/kg/day in 10 mice implanted with P388 leukemia cell line; in short: as §1
[21] = test system: Mus musculus; test: Number of survivors of DBA2 mice on 60th day after inoculation with L1210 leukemia cell line intravenously at a dose of 45 mg/kg/day; 0/10; settings: route intravenous
[22] = test system: Mus musculus; test: Number of survivors on 30th day at dose 50 mg/kg/day in 10 mice implanted with P388 leukemia cell line; 0/10
[23] = test system: Mus musculus; test: Number of survivors on 60th day at dose 50 mg/kg/day in 10 mice implanted with P388 leukemia cell line; 0/10
[24] = test system: Mus musculus; test: Number of survivors on 30th day at dose 10 mg/kg/day in 10 mice implanted with P388 leukemia cell line; 0/10
[25] = test system: Mus musculus; test: Number of survivors on 60th day at dose 10 mg/kg/day in 10 mice implanted with P388 leukemia cell line; 0/10
[26] = test system: Mus musculus; test: Number of survivors on 30th day at dose 55 mg/kg/day in 10 mice implanted with P388 leukemia cell line
[27] = test system: Mus musculus; test: Percent increase in life span at dose 60 mg/kg/day in 10 mice implanted with P388 leukemia cell line; in short: as §1
[28] = test system: Mus musculus; test: Number of survivors of DBA2 mice on 60th day after inoculation with L1210 leukemia cell line intravenously at a dose of 55 mg/kg/day; 0/10; settings: route intravenous
[29] = test system: Mus musculus; test: Number of survivors of DBA2 mice on 30th day after inoculation with L1210 leukemia cell line intravenously at a dose of 50 mg/kg/day; 0/10; settings: route intravenous
[30] = test system: Mus musculus; test: Percent increase in life span of DBA2 mice after inoculation with L1210 leukemia intravenously at a dose of 55 mg/kg per day; settings: route intravenous; in short: as §2
[31] = test system: Mus musculus; test: Number of survivors on 30th day at dose 70 mg/kg/day in 10 mice implanted with P388 leukemia cell line
[32] = test system: Mus musculus; test: Number of survivors on 60th day at dose 40 mg/kg/day in 10 mice implanted with P388 leukemia cell line
[33] = test system: Mus musculus; test: Number of survivors of DBA2 mice on 60th day after inoculation with L1210 leukemia cell line intravenously at a dose of 50 mg/kg/day; 0/10; settings: route intravenous
[34] = test system: Mus musculus; test: Number of survivors on 30th day at dose 30 mg/kg/day in 10 mice implanted with P388 leukemia cell line
[35] = test system: Mus musculus; test: Percent increase in life span at dose 70 mg/kg/day in 10 mice implanted with P388 leukemia cell line; in short: as §1
[36] = test system: Mus musculus; test: Percent increase in life span of DBA2 mice after inoculation with L1210 leukemia intravenously at a dose of 50 mg/kg per day; settings: route intravenous; in short: as §2
[37] = test system: Mus musculus; test: Number of survivors on 30th day at dose 50 mg/kg/day in 10 mice implanted with P388 leukemia cell line
[38] = test system: Mus musculus; test: Number of survivors on 60th day at dose 60 mg/kg/day in 10 mice implanted with P388 leukemia cell line; in short: as §1
[39] = test system: Mus musculus; test: Number of survivors on 60th day at dose 50 mg/kg/day in 10 mice implanted with P388 leukemia cell line
[40] = test system: Mus musculus; test: Number of survivors on 60th day at dose 55 mg/kg/day in 10 mice implanted with P388 leukemia cell line
[41] = test system: Mus musculus; test: Number of survivors of DBA2 mice on 30th day after inoculation with L1210 leukemia cell line intravenously at a dose of 55 mg/kg/day; 0/10; settings: route intravenous
[42] = test system: Mus musculus; test: Number of survivors on 30th day at dose 40 mg/kg/day in 10 mice implanted with P388 leukemia cell line
[43] = test system: Mus musculus; test: Number of survivors on 60th day at dose 70 mg/kg/day in 10 mice implanted with P388 leukemia cell line; in short: as §1
[44] = test system: Mus musculus; test: Number of survivors on 30th day at dose 60 mg/kg/day in 10 mice implanted with P388 leukemia cell line
[45] = test system: Mus musculus; test: Percent increase in life span at dose 55 mg/kg/day in 10 mice implanted with P388 leukemia cell line; in short: as §1
[46] = test system: Mus musculus; test: Number of survivors on 60th day at dose 30 mg/kg/day in 10 mice implanted with P388 leukemia cell line

CCOC(=O)[C@@H](Cc1c[nH]c2ccccc12)NC(=O)[C@@]1(O)[C@H](O)[C@]2(CC)C=CCN3CC[C@@]4(c5cc([C@@]6(C(=O)OC)C[C@H]7C[N@](CCc8c6[nH]c6ccccc86)C[C@](O)(CC)C7)c(OC)cc5N(C)[C@@]14C)[C@@H]32
ILS at 30 mg/kg/day [1]: 41.4%
ILS at 20 mg/kg/day [2]: 18.7%
Survivors [3]: 0
Survivors [4]: 1
Survivors [5]: 0
Survivors [6]: 0
Survivors [7]: 0
ILS at 45 mg/kg/day [8]: 34.6%
ILS at 40 mg/kg/day [9]: 21.8%
Survivors [10]: 0
ILS at 50 mg/kg/day [11]: 59%
Survivors [12]: 0
Survivors [13]: 0
Survivors [14]: 0
Survivors [15]: 0
Survivors [16]: 0
Survivors [17]: 0
ILS at 45 mg/kg/day [18]: 85%
Survivors [19]: 2
ILS at 40 mg/kg/day [20]: 53.8%
Survivors [21]: 0

CCOC(=O)[C@H](CCC(=O)O)NC(=O)[C@@]1(O)[C@H](O)[C@]2(CC)C=CCN3CC[C@@]4(c5cc([C@@]6(C(=O)OC)C[C@H]7C[N@](CCc8c6[nH]c6ccccc86)C[C@](O)(CC)C7)c(OC)cc5N(C)[C@@]14C)[C@@H]32
ILS at 20 mg/kg/day [2]: 10%
Survivors [22]: 0
Survivors [5]: 0
Survivors [23]: 0
Survivors [10]: 0
ILS at 50 mg/kg/day [11]: 2.8%
Survivors [12]: 0
Survivors [13]: 0
Survivors [24]: 0
ILS at 40 mg/kg/day [20]: 34.5%
Survivors [25]: 0

CC[C@]1(O)C[C@@H]2C[N@](CCc3c([nH]c4ccccc34)[C@@](C(=O)OC)(c3cc4c(cc3OC)N(C)[C@@]3(C)[C@@](O)(C(=O)N[C@@H](Cc5c[nH]c6ccccc56)C(=O)OC)[C@H](O)[C@]5(CC)C=CCN6CC[C@]43[C@@H]65)C2)C1
Survivors [26]: 2
ILS at 30 mg/kg/day [1]: 33.9%
ILS at 60 mg/kg/day [27]: 132%
Survivors [28]: 0
Survivors [29]: 0
ILS at 55 mg/kg/day [30]: 60.2%
Survivors [31]: 5
Survivors [32]: 0
Survivors [33]: 0
Survivors [34]: 0
ILS at 70 mg/kg/day [35]: 145%
ILS at 50 mg/kg/day [36]: 47.4%
ILS at 50 mg/kg/day [11]: 110%
Survivors [37]: 1
Survivors [38]: 2
Survivors [39]: 1
Survivors [40]: 1
Survivors [41]: 0
Survivors [42]: 0
Survivors [43]: 3
Survivors [44]: 3
ILS at 55 mg/kg/day [45]: 85.8%
Survivors [46]: 0
ILS at 40 mg/kg/day [20]: 42.8%
